HKDC1 inhibitor: HKDC1 (human) hexokinase inhibition | AID 493160 | recombinant HKDC1, G6PDH/diaphorase resazurin coupled fluorescence | 340,000 tested, 0.16% active | inhibition, % at 20 µM;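 active = inhibition above about 35% when tested at 20 µM, limit read from the data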;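 also: plate controls were DMSO wells with enzyme for no effect and DMSO wells lacking enzyme for full effect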
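Material – in-house recombinant HK5 (HKDC1) enzyme · Quantity – HKDC1 at 5 µg/mL · Buffer or medium – pH 8.0 Tris buffer with 10 mM MgCl2 · Reagent – glucose with 1 mM ATP · Dosing – single 20 µM dose · Times – reaction time 90 min, room temperature, protected from light · Technique – resorufin fluorescence at 613 nm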
APOBEC3A inh: blocks human APOBEC3A ssDNA deamination | P31941 | recombinant A3A, FAM/TAMRA ssDNA deamination fluorescence | inhibition, % at 20 µM | 330,000 tested, 0.41% active;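 active = at least 40% inhibition at 20 µM here, with at most 30% in a related deaminase screen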;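 also: plate controls were A3A with DMSO for no effect and wells lacking A3A enzyme for full effect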
M18AAP inhibitor: blocks P. falciparum M18 aspartyl aminopeptidase | recombinant PfM18AAP, H-Glu-NHMec fluorogenic cleavage | inhibition, % at 7.35 µM | 290,000 tested, 1.2% active | AID 1822;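 active = inhibition above the campaign mean inhibition over all tested compounds plus 3 SD, cut at about 28% in these data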;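 also: 0% = plate median of test compound wells and 100% = 2 mM ZnCl2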
APOBEC3G inh: APOBEC3G (human) deaminase inhibition; inhibition, % at 20 µM; 330,000 tested, 0.28% active; recombinant A3G, ssDNA deamination FAM/TAMRA fluorescence;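 active = inhibition of at least 40% at 20 µM, with no more than 30% in the related APOBEC3A deaminase screen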;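 also: plate controls were DMSO wells with A3G for no effect and wells lacking A3G enzyme for full effect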
Target sequence (Q9HC16 whole entry, looked up): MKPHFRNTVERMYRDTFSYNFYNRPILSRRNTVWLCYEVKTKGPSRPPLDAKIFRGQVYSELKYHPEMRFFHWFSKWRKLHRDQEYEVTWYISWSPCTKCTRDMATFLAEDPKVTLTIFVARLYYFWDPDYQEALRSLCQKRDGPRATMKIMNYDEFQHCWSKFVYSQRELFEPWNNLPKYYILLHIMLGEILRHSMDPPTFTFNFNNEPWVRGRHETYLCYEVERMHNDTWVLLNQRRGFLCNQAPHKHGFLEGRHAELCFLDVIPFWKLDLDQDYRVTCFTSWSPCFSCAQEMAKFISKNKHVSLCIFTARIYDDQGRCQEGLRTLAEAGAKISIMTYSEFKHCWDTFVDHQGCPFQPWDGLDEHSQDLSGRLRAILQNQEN
UBC9 SUMO inh: inhibitors of human SUMOylation (UBC9). HTRF SUMOylation assay, SAE1/SAE2 + UBC9, in vitro. inhibition, % at 35 µM. 290,000 tested, 0.36% active; in the data active = inhibition above about 50%, passing the limit was not always enough
PfGluPho inh: PfG6PD (Plasmodium falciparum) enzyme inhibition; PfGluPho enzyme, NADPH resazurin-diaphorase fluorescence; inhibition, % at 20 µM; 350,000 tested, 0.78% active; AID 504690;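 active = inhibition reaching at least a set limit at 20 µM in the primary screen, cut at about 59% in these data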;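 also: 0% = DMSO wells with substrate and 100% = DMSO wells lacking glucose-6-phosphate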
HKDC1 act conf2: HKDC1 (human) activation, single-dose confirmed. inhibition, % at 20 µM. recombinant HKDC1, G6PDH/diaphorase resazurin fluorescence; stronger effect = lower value. shares compounds with HKDC1 inhibitor. 740 tested, 14% active;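 active = inhibition at or below a set negative limit, negative inhibition meaning the enzyme was activated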
PfG6PD confirm: confirmation of Plasmodium falciparum G6PD inhibitors; shares compounds with PfGluPho inh; inhibition, % at 20 µM; recombinant PfGluPho, NADPH-diaphorase-resazurin fluorescence; 2,400 tested, 34% active;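 active = inhibition of at least 50% at 20 µM in any single replicate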;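 also: 0% = DMSO with substrate and 100% = DMSO lacking glucose-6-phosphate substrate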
Diaph ctr 10uM: diaphorase inhibition or oxidation at 10 uM NADPH. shares compounds with PfGluPho inh. diaphorase-coupled resazurin reduction, fluorescence, NADPH 10 uM. inhibition, % at 20 µM. 820 tested, 39% active;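 active = average inhibition reaching 50% or more with the compound at 20 µM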;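 also: resorufin red fluorescence formed as diaphorase reduces resazurin using NADPH; 0% = DMSO with enzyme and 100% = DMSO without enzyme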
Diaphorase 30uM: diaphorase inhibition or oxidation at 30 uM NADPH; shares compounds with PfGluPho inh; Diaphorase/resazurin coupled assay, resorufin fluorescence; inhibition, % at 20 µM; 820 tested, 29% active; AID 504863;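 active = inhibition averaging 50% or more, tested at 20 µM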;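 also: 0% = DMSO with enzyme and 100% = DMSO wells lacking diaphorase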
The depositor's hits bear a star; · = no result given. Sampled rows, rich in hits. Any-hit rate of the full collection: about 2.4%.

SMILES	HKDC1 inhibitor	APOBEC3A inh	M18AAP inhibitor	APOBEC3G inh	UBC9 SUMO inh	PfGluPho inh	HKDC1 act conf2	PfG6PD confirm	Diaph ctr 10uM	Diaphorase 30uM
COc1ccc(S(=O)(=O)Oc2ccc3ccccc3c2)cc1	-6	-3	4	-11	-21	0	·	·	·	·
CC1=CC(C)(C)N(C(=O)CCl)c2ccccc21	-4	-4	-12	-6	21	16	·	·	·	·
COc1ccc(NC(=O)c2cc3ccccc3cc2O)cc1	38*	-6	0	-2	24	70*	-13	28	·	·
CN(C)CCC#CC1(O)c2ccccc2-c2ccccc21	-6	0	-16	0	13	12	·	·	·	·
O=C1C(Nc2ccc(O)cc2)=C/C(=N/S(=O)(=O)c2cccs2)c2ccccc21	60*	·	4	·	48	114*	57	60*	67*	65*
O=C(CC1SC2=NCCN2C1=O)Nc1ccc(Br)cc1 (stereo unspecified)	-7	-4	-2	-2	7	-2	·	·	·	·
CC(OC(=O)c1cc(O)c2ccccc2c1O)C(=O)Nc1ccc(C(N)=O)cc1 (stereo unspecified)	39*	0	·	-3	·	72*	28	33	·	·
Cc1cc(NC(=O)/C=C/c2ccccc2Cl)n(-c2nc3ccccc3[nH]2)n1	-8	3	-1	2	-21	-12	·	·	·	·
O=C(/C=C/c1cccs1)Nc1scc(-c2ccccc2)c1C(=O)O	81*	·	24	·	·	70*	58	39	·	·
Cc1oc2c(c1C(=O)c1ccccc1)C(=O)C(=O)c1ccccc1-2	42*	5	7	7	93*	108*	52	101*	90*	91*
CCC(C)C(N)C1=NC(C(=O)N[C@@H](CC(C)C)C(=O)N[C@H](CCC(=O)[O-])C(=O)N[C@H](C(=O)N[C@H]2CCCCNC(=O)[C@H](CC(N)=O)NC(=O)[C@@H](CC(=O)[O-])NC(=O)[C@H](Cc3cnc[nH]3)NC(=O)[C@@H](Cc3ccccc3)NC(=O)[C@H]([C@@H](C)CC)NC(=O)[C@@H](CCCN)NC2=O)[C@@H](C)CC)CS1.[Zn+2] (stereo partly specified)	92*	·	·	·	·	64*	75	26	·	·
CC1=NOC(=O)/C1=C\c1ccc(-c2ccc(Cl)cc2Cl)o1	54*	12	15	9	20	70*	47	-26	·	·
CC(C)c1nc2oc3c(NCc4ccccn4)ncnc3c2c2c1COC(C)(C)C2	35*	-2	·	-7	·	65*	-4	28	·	·
CC(=O)c1c(C(C)=O)c(C)n(-c2ccc(O)cc2)c1C	-3	1	-15	0	-13	-15	·	·	·	·
CN(Cc1ccccc1)S(=O)(=O)c1nnc(NC(=O)c2ccccc2)s1	-1	-3	-7	2	12	44	·	·	·	·
CCc1nnc(NC(=O)CSc2nnc(CSc3nc(C)cc(C)n3)n2CC)s1	·	·	1	·	·	·	·	·	·	·
Nc1ccc(N2CCCCC2)c(S(=O)(=O)Nc2ccccc2Cl)c1	4	6	15	7	-4	29	·	·	·	·
CC1(C)Cc2ccccc2C2=NNC(=O)C2=N1	53*	-1	1	-8	41	108*	37	94*	93*	93*
CCN(CC)c1ccc(C(=C2C=CC(=[N+](CC)CC)C=C2)c2ccc(N(CC)CC)cc2)cc1	54*	·	·	·	·	92*	12	85*	35	22
Cc1cc(C)c2c(=N)c3ccccc3n(CCCCCCCCn3c4ccccc4c(=N)c4c(C)cc(C)nc43)c2n1	74*	·	·	·	·	76*	23	51*	3	0
CCOc1cc(CNc2ccc(S(N)(=O)=O)cc2)cc(Cl)c1OC	-4	0	-8	-3	15	-4	·	·	·	·
Cc1ccc(SC2=C(N(C)C)C(=O)c3ccccc3C2=O)cc1	57*	·	·	·	·	65*	60	14	·	·
C=CC(=O)N1C/C(=C/c2ccc(F)cc2)C(=O)/C(=C\c2ccc(F)cc2)C1	36*	·	·	·	·	62*	4	14	·	·

Screens (PubChem BioAssay)
